One block for each compound: values may come before it.
Columns and labels:
[1] = Stability of stock and working standard solutions at refrigerated conditions; type: physicochemical; conditions: for stability of stock solutions (1 mg mL^−1): refrigerator (8 °C), at least one month, DMSO/acetonitrile; for Recovery (%): 30 days at 8 °C
In short: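 Stocks were made at 1 mg mL−1: analyte dissolved in 1 mL DMSO, made up with acetonitrile. They were held refrigerated at 8 °C. Working solutions were diluted in acetonitrile to 5–500 ng mL−1, with internal standard at 200 ng mL−1.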

[2] = Pharmacokinetic study in rats after single oral dose of DUV; type: in vivo, Wistar rat
In short: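 Male Wistar rats (250 ± 30 g), acclimatised 7 days and fasted 12 h with free water, got one oral gavage dose of 25 mg kg−1 in 1% DMSO/saline. About 300 µL heparinised blood was drawn predose and at 0.25–12 h. Plasma was spun at 4500 rpm, 4 °C, 30 min, stored at −20 °C, then quantified by UPLC-ESI-MS/MS. Non-compartmental analysis, 5 rats.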

[3] = Stability studies of DUV in human plasma samples; type: in vitro ADME
In short: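 Blank human plasma was spiked at 15, 150 and 400 ng mL−1 with internal standard at 200 ng mL−1. Exposures: ~48 h in the autosampler, ~6 h at room temperature, three −80 °C/room-temperature freeze–thaw cycles, or 60 days at −80 °C. Samples were precipitated with an equal volume of mobile phase, vortexed, spun, filtered and run by C18 UPLC-ESI-MRM. Mean of 3.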

[4] = male, Wistar, rat, plasma, po, 25 mg/kg
[5] = rat plasma, single oral 25 mg kg^−1, mean of 5

- stability of stock solutions (1 mg mL^−1) [1]: stable
Compound: Cc1cc(Nc2ncc(Cl)c(Nc3ccccc3S(=O)(=O)C(C)C)n2)c(OC(C)C)cc1C1CCNCC1 [CRB, Ceritinib]

- Cmax [2, 4]: 3800 ng/mL
- MRT [2, 4]: 1.04 h
- Tmax [2, 4]: 1.83 h
- half-life [2, 4]: 0.72 h
- k el [2, 4]: 0.000269 s⁻¹
- Area under curve ration (AUC0–t/AUC0–∞) [2, 5]: 95.69%
- Clearance (CL) [2, 5]: 14.2 mL/min/kg
- Elimination half-life time (t1/2) [2, 5]: 0.72 h⁻¹
- Volume of distribution (Vd) [2, 5]: 0.88 L/kg
- Recovery (%) ([3]; 60 days at −80 °C, spiked conc. 5 ng mL^−1, mean of 3): 101.51%
- Recovery (%) ([3]; 60 days at −80 °C, spiked conc. 15 ng mL^−1, mean of 3): 99.84%
- Recovery (%) ([3]; 60 days at −80 °C, spiked conc. 150 ng mL^−1, mean of 3): 101.19%
- Recovery (%) ([3]; 60 days at −80 °C, spiked conc. 400 ng mL^−1, mean of 3): 99.87%
- Recovery (%) ([3]; Autosampler (48 h), spiked conc. 5 ng mL^−1, mean of 3): 100.12%
- Recovery (%) ([3]; Autosampler (48 h), spiked conc. 15 ng mL^−1, mean of 3): 95.89%
- Recovery (%) ([3]; Autosampler (48 h), spiked conc. 150 ng mL^−1, mean of 3): 98.42%
- Recovery (%) ([3]; Autosampler (48 h), spiked conc. 400 ng mL^−1, mean of 3): 103.28%
- Recovery (%) ([3]; Bench top (6 h), room temperature, spiked conc. 5 ng mL^−1, mean of 3): 99.52%
- Recovery (%) ([3]; Bench top (6 h), room temperature, spiked conc. 15 ng mL^−1, mean of 3): 100.21%
- Recovery (%) ([3]; Bench top (6 h), room temperature, spiked conc. 150 ng mL^−1, mean of 3): 101.43%
- Recovery (%) ([3]; Bench top (6 h), room temperature, spiked conc. 400 ng mL^−1, mean of 3): 99.26%
- time stable under autosampler storage settings ([3]; autosampler storage settings): ≥ 48 h
- recovery ([3]; human, human plasma (spiked QC samples)): 95.9 to 103%
- time stable in plasma samples on the bench ([3]; room temperature, bench): at least 6 hours
- stability during freeze–thaw cycles ([3]; three freeze–thaw cycles): stable
- stability at long-term storage ([3]; −80 °C for 60 days): stable
- Recovery (%) ([1]; spiked conc. 5 ng mL^−1, mean of 3): 96.94%
- Recovery (%) ([1]; spiked conc. 15 ng mL^−1, mean of 3): 103.24%
- Recovery (%) ([1]; spiked conc. 150 ng mL^−1, mean of 3): 101.02%
- Recovery (%) ([1]; spiked conc. 400 ng mL^−1, mean of 3): 96.27%
- stability of stock and working standard solutions ([1]; 30 days at refrigerated conditions (8 °C)): stable
- stability of stock solutions (1 mg mL^−1) [1]: stable
Compound: C[C@H](Nc1ncnc2nc[nH]c12)c1cc2cccc(Cl)c2c(=O)n1-c1ccccc1 [DUV, 8-chloro-2-phenyl-3-[(1S)-1-(7H-purin-6-ylamino)ethyl]isoquinolin-1-one]

From publication PMC9999367 (RSC Advances, 2023)
